What was measured:
[1] = target: T1, Melanin-concentrating hormone receptor 1 (Homo sapiens, UniProt Q99705); assay: Displacement of [125I]MCH from human MCH1 receptor expressed in CHO-K1 cells by scintillation counting; format: cell-based
Method in brief: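 Membranes of CHO-K1 cells stably expressing human MCH1R incubated with [125I]-MCH and compound in 50 mM Tris, 10 mM MgCl2, 2 mM EDTA, bacitracin, 0.2% BSA, pH 7.4, 2 h at room temperature. Bound label collected by filtration onto GF/C filters and counted by scintillation. Non-specific binding defined with 1 µM unlabeled MCH. IC50 reported as mean of at least two experiments.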

[2] = target: T1, Melanin-concentrating hormone receptor 1; assay: Antagonist activity at human MCH1 receptor expressed in CHO-K1 cells assessed as inhibition of MCH-induced intracellular calcium mobilization by FLIPR assay; format: functional, cell-based
Method in brief: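 CHO-K1 cells stably expressing human MCH1R, seeded at 3.0 × 10^4 per well and grown 24 h in DMEM/10% FBS with G418. Cells loaded with Fluo-4 AM plus 2.5 mM probenecid for 1 h at 37 °C, then washed into HBSS/20 mM Hepes/0.5% BSA/2.5 mM probenecid, pH 7.4. Compound added 5 min before MCH; Ca2+ mobilization read on FLIPR. IC50 is mean of ≥2 experiments.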

[3] = Intrinsic clearance in rat hepatocytes; format: ADME, cell-based, Liver, Hepatocyte
[4] = Plasma concentration in rat at 30 mg/kg, po after 2 hrs; format: ADME, organism-based; parameters: dose 30 mg/kg, route oral
Method in brief: (§1)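 Rats given 30 mg/kg PO; plasma and brain levels determined 2 h post-dose, with brain/plasma ratio taken from these. Mean values, n = 3.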

Brain = assay: Drug level in rat brain at 30 mg/kg, po after 2 hrs; format: ADME, organism-based; parameters: dose 30 mg/kg, route oral; details: in vivo; method in brief: as §1
[5] = Ratio of drug level from brain to plasma in rat at 30 mg/kg, po after 2 hrs; format: ADME, organism-based; parameters: dose 30 mg/kg, route oral; details: brain and plasma, read-out: BPR; method in brief: as §1
Rattus norvegicus [6] = assay: Antiobese activity in high fat fed Sprague-Dawley rat assessed as suppression of […] food intake at 10 mg/kg, po; format: functional
Method in brief: (§2)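 Male SD rats with a 26-gauge guide cannula in the third ventricle, used after ≥1 week recovery. Rats fed high-fat diet ~3 h, then given compound (10 or 30 mg/kg) or vehicle orally. 1 h later MCH (5 µg/head in artificial CSF) was injected ICV, 1 h before dark onset. Food intake measured over 2 h; 15–20 rats per group, versus vehicle/MCH group.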

Rattus norvegicus [7] = assay: Antiobese activity in high fat fed Sprague-Dawley rat assessed as suppression of […] food intake at 30 mg/kg, po; format: functional; method in brief: as §2
[8] = Clearance in rat at 1 mg/kg, iv and 3 mg/kg, po; format: ADME, organism-based; details: in vivo
Method in brief: (§3)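 Rats dosed at 1 mg/kg IV and 3 mg/kg PO. Clearance, volume of distribution, half-life and oral bioavailability derived from these dosings; mean values, n = 3.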

[9] = Oral bioavailability in rat at 3 mg/kg; format: ADME, organism-based; details: in vivo; method in brief: as §3
[10] = Volume of distribution in rat at 1 mg/kg, iv and 3 mg/kg, po; format: ADME, organism-based; details: in vivo; method in brief: as §3
[11] = Half life in rat at 1 mg/kg, iv and 3 mg/kg, po; format: ADME, organism-based; details: in vivo; method in brief: as §3

T1 sequence (Q99705 whole entry): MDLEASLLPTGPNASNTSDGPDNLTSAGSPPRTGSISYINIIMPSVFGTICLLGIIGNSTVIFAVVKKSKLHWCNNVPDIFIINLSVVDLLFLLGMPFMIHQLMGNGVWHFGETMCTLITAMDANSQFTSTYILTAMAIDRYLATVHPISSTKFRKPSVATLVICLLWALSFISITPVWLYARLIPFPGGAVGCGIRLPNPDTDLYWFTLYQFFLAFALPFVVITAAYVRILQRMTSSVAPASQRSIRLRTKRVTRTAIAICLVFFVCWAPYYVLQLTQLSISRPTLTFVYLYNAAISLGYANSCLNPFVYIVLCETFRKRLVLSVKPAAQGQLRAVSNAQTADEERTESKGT

IC50 [1] [nM] | Structure (SMILES) | also measured
27 | CN(c1nc2ccc(NC(=O)CCc3ccc(C(F)(F)F)cc3)cc2[nH]1)C1CCOC1 (centres undefined) | –
24 | CN(c1nc2ccc(NC(=O)CCc3ccc(C(F)(F)F)cc3)cc2[nH]1)C1CC1 | –
4 | CN(c1nc2ccc(NC(=O)CCc3ccc(C(F)(F)F)cc3)cc2[nH]1)C1CCCC1 | IC50 [2]: 22 nM
30 | CC(=O)N1CCC(N(C)c2nc3ccc(NC(=O)CCc4ccc(C(F)(F)F)cc4)cc3[nH]2)C1 (centres undefined) | –
375 | CC(C)N(C)c1ccc2nc(NC(=O)CCc3ccc(C(F)(F)F)cc3)ccc2n1 | –
428 | O=C(CCc1ccc(C(F)(F)F)cc1)Nc1ccc2nc(N3CCOCC3)[nH]c2c1 | –
41 | CC(C)N(C)c1nc2ccc(NC(=O)CCc3ccc(C(F)(F)F)cn3)cc2[nH]1 | –
15 | CC(C)N(C)c1nc2ccc(NC(=O)c3ncc(-c4ccc(F)cc4)cn3)cc2[nH]1 | CLint scaled [3]: 9 mL/min/kg
5.5 | CC(C)N(C)c1nc2ccc(NC(=O)c3ccc(-c4ccc(F)cc4)nc3)cc2[nH]1 | CLint scaled [3]: 8 mL/min/kg
900 | CC(C)N(C)c1nc2ccc(NC(=O)c3cncc(-c4ccc(F)cc4)c3)cc2[nH]1 | –
5.9 | CC(C)N(C)c1nc2ccc(NC(=O)CCc3ccc(C(F)(F)F)cc3)cc2[nH]1 | IC50 [2]: 21 nM; CLint scaled [3]: 32 mL/min/kg
19 | CCN(C)c1nc2ccc(NC(=O)CCc3ccc(C(F)(F)F)cc3)cc2[nH]1 | –
3.1 | CC(C)N(C)c1nc2ccc(NC(=O)c3ccc(-c4ccc(C(F)(F)F)cn4)cc3)cc2[nH]1 | CLint scaled [3]: 16 mL/min/kg
8.8 | CC(C)N(C)c1nc2ccc(NC(=O)c3ccc(-c4ccccc4)nc3)cc2[nH]1 | CLint scaled [3]: 12 mL/min/kg
6.7 | CN(c1nc2ccc(NC(=O)CCc3ccc(C(F)(F)F)cc3)cc2[nH]1)C1CCCCC1 | IC50 [2]: 27 nM
365 | CC(C)N(C)c1ccc2cc(NC(=O)CCc3ccc(C(F)(F)F)cc3)cnc2n1 | –
135 | CCN(c1nc2ccc(NC(=O)CCc3ccc(C(F)(F)F)cc3)cc2[nH]1)C1CCCCC1 | –
> 750 | CC(C)N(C)c1nc2ccc(NC(=O)CCc3ccc(C(F)(F)F)cc3)cc2s1 | –
2.7 | CC(C)N(C)c1nc2ccc(NC(=O)c3cnc(-c4ccc(F)cc4)cn3)cc2[nH]1 | concentration at 2 h [4]: 3.9 µM; Drug uptake (Brain): 1.4 nmol/g; Kp at 2 h [5]: 0.36; Activity (Rattus norvegicus [6]): 32%; Activity (Rattus norvegicus [7]): 72%; clearance [8]: 11 mL/min/kg; bioavailability [9]: 35%; CLint scaled [3]: 10 mL/min/kg; Vd [10]: 1.2 L/kg; half-life [11]: 2.3 h
12 | CN(C)c1nc2ccc(NC(=O)CCc3ccc(C(F)(F)F)cc3)cc2[nH]1 | –

Structure (SMILES) | IC50 [1] [nM] | also measured
CN1CCC(N(C)c2nc3ccc(NC(=O)CCc4ccc(C(F)(F)F)cc4)cc3[nH]2)CC1 | 23 | –

Reference: ChEMBL document CHEMBL1136956, “Identification of 2-aminobenzimidazoles as potent melanin-concentrating hormone 1-receptor (MCH1R) antagonists” (Bioorg Med Chem Lett, 2009)
